Measurements reported in ChEMBL document CHEMBL1156769, “9-Arylpurines as a novel class of enterovirus inhibitors” (J Med Chem, 2010).

Key:
[1] = Antiviral activity against Echovirus 9 Hill assessed as reduction of virus-induced cytopathic effect after 3 days by MTS assay; assay type: functional, Echovirus 9 (strain Hill)
Outline: (§1)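 Confluent MRC-5 monolayers received serial compound dilutions plus 100 CCID50 of virus and were incubated 3 days at 37 °C, until full CPE appeared in the untreated virus control. Viability was read by MTS/PMS at 498 nm and compared with uninfected, compound-free cells. EC50 (50% CPE inhibition) was obtained by linear interpolation; mean ± SD of at least three independent experiments.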

[2] = Antiviral activity against Coxsackievirus A16 G10 infected in human MRC5 cells assessed as reduction of virus induced cytopathic effect after 3 days by MTS assay; assay type: functional, cell-based, Human coxsackievirus A16 (strain G-10); conditions: Enterovirus A, MRC5, 72 h; outline: as §1
[3] = Antiviral activity against Coxsackie virus A21 Coe infected in human MRC5 cells assessed as reduction of virus induced cytopathic effect after 3 days by MTS assay; assay type: functional, cell-based, Human coxsackievirus A21 (strain Coe); conditions: Enterovirus C, MRC5, 72 h
Outline: (§2)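 Confluent MRC-5 monolayers were cultured at 37 °C and given serial compound dilutions plus 100 CCID₅₀ virus. EC₅₀ (50% CPE inhibition) was found by linear interpolation. Values are the mean ± SD of at least three independent experiments.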

[4] = test system: Poliovirus 1; assay: Antiviral activity against Poliovirus1 sabin infected in Vero cells assessed as reduction of virus induced cytopathic effect after 3 days by MTS assay; assay type: functional, cell-based; conditions: Enterovirus C, 72 h
Outline: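 Vero cells were grown to confluence at 37 °C and then given serial compound dilutions together with 100 CCID₅₀ virus. After 3 days, once virus controls reached full CPE, cell viability was measured by MTS/PMS as absorbance at 498 nm, relative to uninfected untreated wells. EC₅₀ was interpolated linearly as the concentration giving 50% CPE inhibition. Results are the mean ± SD of three or more independent experiments.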

[5] = Cytotoxicity against african green monkey Vero cells after 3 days by MTS assay; assay type: cell-based; conditions: chlorocebus sabaeus
Outline: (§3)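 Uninfected cultures in the antiviral-assay setup were exposed to serial compound dilutions for three days at 37 °C. Viability was read by the MTS method. CC50, the concentration inhibiting cell proliferation by 50%, was obtained by linear interpolation; mean ± SD of at least three independent experiments.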

[6] = Cytotoxicity against human MRC5 cells after 3 days by MTS assay; assay type: cell-based; outline: as §3
[7] = test system: Coxsackievirus A24; assay: Antiviral activity against Coxsackie virus A24 infected in human MRC5 cells assessed as reduction of virus induced cytopathic effect after 3 days by MTS assay; assay type: functional, organism-based; conditions: Enterovirus C, MRC5, 72 h; outline: as §2
[8] = test system: rhinovirus B14; assay: Antiviral activity against Rhinovirus 14 infected in human HeLa-R cells assessed as reduction of virus induced cytopathic effect after 3 days by MTS assay; assay type: functional, organism-based; conditions: Rhinovirus B, 72 h
Outline: (§4)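 Rhinoviruses were cultured in HeLa R cells at 35 °C. Confluent cells received serial compound dilutions and 100 CCID50 of virus until complete CPE developed in the virus control. Survival was quantified by MTS/PMS at 498 nm versus uninfected compound-free cells. EC50 was calculated by linear interpolation; mean ± SD of at least three independent experiments.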

[9] = test system: rhinovirus A2; assay: Antiviral activity against Rhinovirus 2 infected in human HeLa-R cells assessed as reduction of virus induced cytopathic effect after 3 days by MTS assay; assay type: functional, organism-based; conditions: Rhinovirus A, 72 h; outline: as §4
[10] = Cytotoxicity against human HeLa cells after 3 days by MTS assay; assay type: cell-based; outline: as §3
[11] = Cytotoxicity against african green monkey Vero cells after 3 days by Cell titer glo luminescent assay; assay type: cell-based; conditions: chlorocebus sabaeus
Outline: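 Uninfected Vero cells were incubated with serial compound dilutions for three days at 37 °C, using the same setup as the antiviral assay. Survival was measured with the CellTiter-Glo luminescent viability assay. CC50 (50% inhibition of proliferation) was determined by linear interpolation; mean ± SD of at least three independent experiments.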

[12] = Antiviral activity against Enterovirus 71 BrCr infected in human RD cells assessed as reduction of virus induced cytopathic effect after 3 days by MTS assay; assay type: functional, cell-based, Human enterovirus 71 (strain BRCR); conditions: Enterovirus A, 72 h
Outline: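 Virus was cultured in RD cells at 37 °C. Confluent cells were given serial compound dilutions with 100 CCID50 of virus for 3 days, until complete CPE in untreated infected controls. Cell viability was measured by MTS/PMS absorbance at 498 nm. EC50 was derived by linear interpolation; mean ± SD of at least three independent experiments.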

[13] = Antiviral activity against Echovirus 11 Gregory assessed as reduction of virus-induced cytopathic effect after 3 days by MTS assay; assay type: functional, Echovirus 11 (strain Gregory); outline: as §1
[14] = test system: Coxsackievirus B3; assay: Antiviral activity against Coxsackievirus B3 infected in african green monkey Vero cells assessed as reduction of virus-induced cytopathic effect after 3 days by MTS assay; assay type: functional, organism-based; conditions: Enterovirus B, 72 h
Outline: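 CPE-reduction assay in confluent Vero cells. Serial compound dilutions and 100 CCID50 of CVB3 were added, then incubated 3 days at 37 °C until complete CPE in the virus control. Optical density after MTS/PMS was read at 498 nm relative to uninfected untreated cells. EC50 was interpolated linearly; mean ± SD of at least three independent experiments.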

SMILES | CC50 at 72 h [5] [µM] | EC50 [14] [µM] | EC90 [14] [µM] | further results
CC(=O)c1cccc(-n2cnc3c(Cl)ncnc32)c1 | > 100 | 7.3 | 9.1 | EC50 [1]: 3.3 µM; EC50 [2]: 2.7 µM; EC50 [3]: 4.5 µM; EC50 [4]: > 100 µM; CC50 at 72 h [6]: 238 µM; EC50 [7]: 2.7 µM; EC50 [8]: > 100 µM; EC50 [9]: > 100 µM; CC50 at 72 h [10]: 144 µM; CC50 at 72 h [11]: > 250 µM; EC50 [12]: > 100 µM; EC50 [13]: > 100 µM
CNc1ncnc2c1ncn2-c1cccc(CO)c1 | > 100 | > 100 | – | –
O=C(c1ccccc1)c1ccc(-n2cnc3c(Cl)ncnc32)cc1 | > 100 | 67 | 85 | –
COc1cccc(Cn2cnc3ncnc(Cl)c32)c1 | > 100 | 75 | > 100 | –
OCc1cccc(-n2cnc3c(Br)ncnc32)c1 | > 100 | 22 | 29 | –
CC(=O)c1cccc(Nc2ncnc(Cl)c2N)c1 | > 100 | > 100 | – | –
CC(=O)c1cccc(-n2c(C)nc3c(Cl)nc(C)nc32)c1 | > 100 | 11 | 15 | –
Clc1ncnc2c1ncn2-c1ccc2c(c1)OCO2 | > 100 | > 100 | – | –
Cc1nc(Cl)c2[nH]c(=O)n(-c3cccc(C(C)(C)O)c3)c2n1 | > 100 | 22 | 29 | –
CC(=O)c1cc(-n2cnc3c(Cl)ncnc32)ccc1F | > 100 | 9.3 | 15 | –
Cc1nc(Cl)c2ncn(-c3cccc(C(C)(C)O)c3)c2n1 | > 100 | 8 | 7.4 | CC50 at 72 h [6]: > 250 µM; CC50 at 72 h [10]: > 250 µM; CC50 at 72 h [11]: > 250 µM
CC(C)COc1cccc(-n2cnc3c(Cl)ncnc32)c1 | > 100 | 29 | > 100 | –
Cc1ncnc2c1ncn2-c1cccc(CO)c1 | > 100 | > 100 | – | –
CC(=O)c1ccc(-n2cnc3c(Cl)ncnc32)cc1 | > 100 | 35.3 | 51 | –
Fc1cccc(F)c1[C@@H]1SCc2nc3cc(C(F)(F)F)ccc3n21 | > 100 | 1.2 | – | –
CC(C)S(=O)(=O)n1c(N)nc2ccc(/C(=N/O)c3ccccc3)cc21 [ENVIROXIME] | > 100 | 0.7 | – | –
COC(=O)c1cccc(-n2cnc3c(Cl)ncnc32)c1 | > 100 | 11.1 | 22 | –
COc1cccc(-n2cnc3c(Cl)ncnc32)c1 | > 100 | 12 | 22 | –

SMILES | CC50 at 72 h [5] [µM] | EC50 [14] [µM] | EC90 [14] [µM] | further results
CC(=O)c1cccc(-n2c(=O)[nH]c3c(Cl)nc(C)nc32)c1 | > 100 | 6.7 | 10 | CC50 at 72 h [6]: > 250 µM; CC50 at 72 h [10]: > 250 µM; CC50 at 72 h [11]: > 250 µM
Nc1nc(Cl)c2ncn(-c3cccc(CO)c3)c2n1 | > 100 | 17 | 25 | –
OCc1cccc(-n2cnc3cncnc32)c1 | > 100 | > 100 | – | –
CC(C)COc1ccc(-n2cnc3c(Cl)ncnc32)cc1 | > 100 | > 100 | – | –
COc1cccc(Cn2cnc3c(Cl)ncnc32)c1 | > 100 | 53 | 70 | –
CC(=O)c1cccc(-n2nnc3c(Cl)nc(C)nc32)c1 | 44 | > 44 | – | –
CC(=O)c1cccc(Nc2nc(C)nc(Cl)c2N)c1 | > 100 | > 100 | – | –
CC(=O)c1cccc(-n2nnc3c(Cl)ncnc32)c1 | 44 | > 44 | – | –
CC(=O)c1cccc(-n2cnc3c(Cl)nc(C)nc32)c1 | > 100 | 8.7 | 14 | –
CC(=O)c1cccc(-n2c(=O)[nH]c3c(Cl)ncnc32)c1 | > 100 | 9.3 | 18 | –
COc1ncnc2c1ncn2-c1cccc(CO)c1 | > 100 | > 100 | – | –
OCc1ccc(-n2cnc3c(Cl)ncnc32)cc1 | > 100 | 11 | 20 | –
OCc1cccc(-n2cnc3c(Cl)ncnc32)c1 | > 100 | 14.2 | 30 | CC50 at 72 h [6]: 229 µM; CC50 at 72 h [10]: 175 µM; CC50 at 72 h [11]: 200 µM
OCc1cccc(-n2cnc3c(Cl)nc(Cl)nc32)c1 | 8.8 | > 8.8 | – | –
OCc1cccc(-n2cnc3c(O)ncnc32)c1 | > 100 | > 100 | – | –
CC(=O)c1cccc(-n2c(C)nc3c(Cl)ncnc32)c1 | > 100 | 12.2 | 22 | –
COc1ccc(C(C)=O)cc1-n1cnc2c(Cl)nc(C)nc21 | > 100 | > 100 | – | –
COc1ccc(C(C)=O)cc1-n1cnc2c(Cl)ncnc21 | > 100 | > 57 | – | –
